Data on 32 compounds can be found in ChEMBL document CHEMBL1154366, “1,2-Diamines as inhibitors of co-activator associated arginine methyltransferase 1 (CARM1)” (Bioorg Med Chem Lett, 2009).

Series [1] concerns the target T1, Histone-arginine methyltransferase CARM1 (Mus musculus, UniProt Q9WVG6).
T1 sequence (Q9WVG6 whole entry): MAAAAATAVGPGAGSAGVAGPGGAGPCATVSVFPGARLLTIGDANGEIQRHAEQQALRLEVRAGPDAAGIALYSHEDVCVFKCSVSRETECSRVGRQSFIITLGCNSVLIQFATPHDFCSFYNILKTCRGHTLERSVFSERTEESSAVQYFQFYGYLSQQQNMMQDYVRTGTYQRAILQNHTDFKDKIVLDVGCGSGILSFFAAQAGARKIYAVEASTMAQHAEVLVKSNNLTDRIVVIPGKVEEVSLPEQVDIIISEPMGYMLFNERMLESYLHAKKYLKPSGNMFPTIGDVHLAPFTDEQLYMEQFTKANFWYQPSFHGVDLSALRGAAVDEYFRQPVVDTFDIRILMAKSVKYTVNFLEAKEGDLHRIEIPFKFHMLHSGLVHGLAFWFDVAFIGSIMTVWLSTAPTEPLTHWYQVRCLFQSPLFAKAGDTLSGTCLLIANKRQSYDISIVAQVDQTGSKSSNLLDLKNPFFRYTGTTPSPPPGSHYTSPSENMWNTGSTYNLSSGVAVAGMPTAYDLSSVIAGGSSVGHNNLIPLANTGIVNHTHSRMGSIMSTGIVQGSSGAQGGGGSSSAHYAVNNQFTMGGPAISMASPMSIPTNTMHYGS
Put plainly: Inhibition of N-terminal His-tagged mouse recombinant CARM1 expressed in Sf9 cells by microbeta counting. The method in brief: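 Recombinant CARM1 with histone H3 substrate, in Tris-HCl pH 9. Enzyme pre-incubated with compound for 10 min at RT. [3H]SAM (20% labelled, 0.033 mCi/ml) and H3 were added, then 15 min at 30 °C. Quenched with SAH and spotted on P30 filtermat. Washed twice with 10% TCA and once with 95% ethanol, then wax scintillant counting. Values are means of at least two experiments.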

A short description of series [2]: Bioavailability in rat. The series is classed as ADME, organism-based. To be noted: in vivo.
A short description of series [3]: (§1) Volume of distribution at steady state in iv dosed rat. In kind it is ADME, organism-based. To be noted: in vivo, read-out: Vdss.
The nature of series [4]: (§2) Clearance in iv dosed rat. The series is classed as ADME, organism-based. To be noted: in vivo.
A short description of series [5]: (§3) Half life in iv dosed rat. In kind it is ADME, organism-based. To be noted: in vivo.
The target in series [6] is Protein arginine N-methyltransferase 1 (Homo sapiens, UniProt Q99873). Put plainly: Inhibition of N-terminal GST-tagged human recombinant PRMT1 expressed in Escherichia coli by microbeta counting. In short, it runs like this:
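GST-tagged human PRMT1 made in E. coli, with recombinant histone H4 as substrate, in Tris-HCl pH 9. Enzyme pre-incubated with compound for 10 min at RT. [3H]SAM (20% labelled, 0.033 mCi/ml) and H4 were added, then 15 min at 30 °C. Stopped with SAH and spotted onto P30 filtermat. Washed with 10% TCA and 95% ethanol, then scintillation-counted.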

Series [7] concerns the target T2, Histone-lysine N-methyltransferase SETD7 (Homo sapiens, UniProt Q8WTS6).
T2 sequence (Q8WTS6 whole entry): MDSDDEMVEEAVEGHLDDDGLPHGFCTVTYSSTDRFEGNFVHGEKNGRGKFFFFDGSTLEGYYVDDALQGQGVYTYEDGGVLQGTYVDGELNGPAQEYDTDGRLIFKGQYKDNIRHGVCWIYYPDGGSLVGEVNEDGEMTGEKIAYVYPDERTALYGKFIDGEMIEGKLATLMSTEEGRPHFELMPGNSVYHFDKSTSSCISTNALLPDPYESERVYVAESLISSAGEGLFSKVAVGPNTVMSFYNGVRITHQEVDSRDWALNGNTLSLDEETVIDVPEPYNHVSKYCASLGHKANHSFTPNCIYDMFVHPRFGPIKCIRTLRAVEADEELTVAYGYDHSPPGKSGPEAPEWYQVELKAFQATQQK
The experiment in a line: Inhibition of N-terminal His-tagged human recombinant SET7/9 expressed in Escherichia coli by microbeta counting. The method in brief: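 His-tagged human SET9 made in E. coli, with histone H3 substrate, in Tris-HCl pH 9. Compound and enzyme pre-incubated for 10 min at RT. [3H]SAM (20% labelled, 0.011 mCi/ml) and H3 were added, then 45 min at 37 °C. Reaction stopped and transferred to a flashplate. Washed twice with 10% TCA, dried and counted.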

In series [8] the test system is Rattus norvegicus. Described as §1. In kind it is ADME, organism-based. To be noted: in vivo.
For series [9], the system named is Rattus norvegicus. The description is as §2. In kind it is ADME, organism-based. Particulars: in vivo.
Series [10] concerns Rattus norvegicus. Described as §3. Particulars: in vivo. The series is classed as ADME, organism-based.

Sequence of Protein arginine N-methyltransferase 1 (Q99873 whole entry): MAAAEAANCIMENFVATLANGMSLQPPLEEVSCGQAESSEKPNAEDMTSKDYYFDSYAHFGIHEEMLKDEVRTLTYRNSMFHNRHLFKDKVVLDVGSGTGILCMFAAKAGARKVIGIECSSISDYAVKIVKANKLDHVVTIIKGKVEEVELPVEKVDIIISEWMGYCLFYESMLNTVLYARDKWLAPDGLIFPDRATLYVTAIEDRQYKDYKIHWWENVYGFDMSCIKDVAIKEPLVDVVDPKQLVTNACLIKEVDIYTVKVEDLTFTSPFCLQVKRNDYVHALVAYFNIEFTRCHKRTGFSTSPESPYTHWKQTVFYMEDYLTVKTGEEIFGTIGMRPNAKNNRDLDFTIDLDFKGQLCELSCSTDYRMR

`CNCCNCc1cc(-n2nc(C(F)(F)F)cc2C(=O)NCc2ccccc2OC)ccc1C`: the 50% inhibitory concentration (IC50) (as a rule, the concentration needed to halve the response being measured) in series [1] is 7.94 µM.
`CCc1ccccc1CNC(=O)c1cc(C(F)(F)F)nn1-c1cccc(CNCCNC)c1`: the concentration for half-maximal inhibition (IC50) in series [1] is 1.61 µM.
Still for that read-out and setting: the same measure for `CNCCNCc1cccc(-n2nc(C(F)(F)F)cc2C(=O)NCc2cccc3c2OCCO3)c1`: 0.71 µM.
On to `CNCCNCc1ccc2c(c1)n1nc(C(F)(F)F)cc1c(=O)n2Cc1ccccc1OC`, for which the IC50 in [1] was above 10 µM.
For the compound `CCOc1ccccc1CNC(=O)c1cc(C(F)(F)F)nn1-c1cccc(CNCCNC)c1`, in series [2], the bioavailability – broadly, the share of a dose that reaches the circulation, judged against a reference dose that is usually intravenous – is 2%. Besides, in series [1], the concentration for half-maximal inhibition (IC50) stood at 0.9 µM. Also, the Vd in series [3] is 0.1 L/kg. Besides, the clearance (in general, the rate of elimination divided by the concentration) in series [4] is 20 mL/min/kg. Also, the half-life (usually how long it takes for the measured level to halve) in series [5] was 0.5 h.
In series [2], `CNCCNCc1cccc(-n2nc(C(F)(F)F)cc2C(=O)NCc2ccccc2OC)c1` gave a bioavailability of 4%. For the same compound, the IC50 was 0.2 µM in series [1], above 100 µM in series [6] and above 100 µM in series [7]. Moreover, the Vd in series [3] was 1.4 L/kg. Further, the clearance in series [4] is 20 mL/min/kg. Moreover, in [5], the half-life was 2.1 h.
On to `CNCCNCc1cccc(-n2nc(C(F)(F)F)cc2C(=O)NCc2nc3ccccc3[nH]2)c1`, for which the half-inhibitory concentration (IC50) in [1] worked out at 4.3 µM.
`CNCCNCc1cccc(-n2nc(C(F)(F)F)cc2C(=O)NCc2ccccc2C)c1`: in series [1], the IC50 came to 13.1 µM.
Same read-out and setting: with `CNCCNCc1cccc(-n2nc(C(F)(F)F)cc2C(=O)NCCc2c[nH]c3ccccc23)c1` the figure was 1.8 µM; with `COc1ccccc1CNC(=O)c1cc(C(F)(F)F)nn1-c1cccc(CNC2CCNC2)c1` (stereo unspecified), above 20 µM.
Compound `CNCCNCc1cccc(-n2nc(C(F)(F)F)cc2C(=O)NCc2cccc3ccccc23)c1` gave a bioavailability in [2] of 3%. The IC50 in series [1] turned out to be 0.32 µM. In addition, the Vd in series [3] came to 0.2 L/kg. Moreover, in [4], the clearance is 38.3 mL/min/kg. In addition, the half-life in series [5] was 1.4 h.
With `COc1ccccc1CNC(=O)c1cc(C(F)(F)F)nn1-c1cccc(CNC(=O)[C@H](C)O)c1`, the IC50 in series [1] was above 20 µM.
The same measure, in the same setting: with `CNCCNCc1cc(-n2nc(C(F)(F)F)cc2C(=O)NCc2ccccc2OC)ccc1F` the figure was 5.6 µM; with `CCNCCNCc1cccc(-n2nc(C(F)(F)F)cc2C(=O)NCc2ccccc2OC)c1`, 7.7 µM.
As to `CNCCNC(=O)c1cccc(-n2nc(C(F)(F)F)cc2C(=O)NCc2ccccc2OC)c1`, the half-inhibitory concentration (IC50) in series [1] was above 20 µM.
The same measure, in the same setting: with `COc1ccccc1CNC(=O)c1cc(C(F)(F)F)nn1-c1cccc(CNCCN)c1` the figure was 1 µM.
In series [2], `CNCCNCc1cccc(-n2nc(C(F)(F)F)cc2-c2nnc(-c3ccccc3OC)o2)c1` registered a bioavailability of 3%. For the same compound, in series [3], the Vd is 0.6 L/kg. Moreover, the clearance in series [4] was 36.7 mL/min/kg. In series [5], the half-life was 1.8 h.
`CNCCNCc1cccc(-n2nc(C(F)(F)F)cc2C(=O)NCc2ccccc2N)c1`: the half-inhibitory concentration (IC50) in [1] was above 10 µM.
On the same count and under the same terms, the same measure for `CNCCNCc1cccc(-n2nc(C(F)(F)F)cc2C(=O)NCc2ccccc2)c1`: above 10 µM; for `CNCCNCc1cccc(-n2nc(C(F)(F)F)cc2C(=O)NCc2ccccc2OC(F)(F)F)c1`: 6.5 µM.
Still for that read-out and setting: the same measure for `COc1ccccc1CNC(=O)c1cc(C(F)(F)F)nn1-c1cccc(CNCCN(C)C)c1`: 7.9 µM; for `CNCCNCc1cc(-n2nc(C(F)(F)F)cc2C(=O)NCc2ccccc2OC)cc(C(F)(F)F)c1`: above 20 µM; for `CNCCNCc1cccc(-n2nc(C(F)(F)F)cc2C(=O)NCc2nc3ccccc3n2C)c1`: 4.7 µM.
Regarding `CNCCNCc1cccc(-n2nc(C(F)(F)F)cc2C(=O)NCc2cc(F)ccc2OC)c1`, the 50% inhibitory concentration (IC50) in [1] worked out at 0.71 µM.
On to `COc1ccccc1CNC(=O)c1cc(C(F)(F)F)nn1-c1cccc(CCNC(=O)[C@H](C)N)c1`, for which, in series [1], the IC50 is above 20 µM.
Take `CNCCNCc1cccc(-n2nc(C(F)(F)F)cc2C(=O)NCC2CCCCC2)c1`: the IC50 in series [1] came to 3.6 µM.
As for `COc1ccccc1CNC(=O)c1cc(C(F)(F)F)nn1-c1cccc(CNC(=O)[C@H](C)N)c1`, the Vdss – broadly, a proportionality between amount in the body and measured concentration, not a real space – in the series on Rattus norvegicus [8] was 33.6 L/kg. The compound also showed a CL in the series on Rattus norvegicus [9] of 1430 mL/min/kg. In addition, the t1/2 with Rattus norvegicus [10] amounted to 4.2 min.
On to `COc1ccccc1CNC(=O)c1cc(C(F)(F)F)nn1-c1cccc(-c2n[nH]c([C@H](C)N)n2)c1`, for which, in series [1], the half-inhibitory concentration (IC50) was above 20 µM.
Still for that read-out and setting: the same measure for `COc1ccccc1CNC(=O)c1cc(C(F)(F)F)nn1-c1cccc(CNC(=S)[C@H](C)N)c1`: 4.5 µM; for `CNCCNC(C)c1cccc(-n2nc(C(F)(F)F)cc2C(=O)NCc2ccccc2OC)c1` (stereo unspecified): 21 µM.
As for `CNCCNCc1cccc(-n2nc(C(F)(F)F)cc2C(=O)NCc2c(OC)ccc3ccccc23)c1`, in series [1], the 50% inhibitory concentration (IC50) came out at 3.35 µM.
As for `COc1ccccc1CNC(=O)c1cc(C(F)(F)F)nn1-c1cccc(-c2noc([C@H](C)N)n2)c1`, in series [1], the IC50 was above 20 µM.
